Screening results as filed in PubChem BioAssay.
GPR7 antag: antagonists of human GPR7 (neuropeptides B/W receptor 1); 290,000 compounds, 1.1% hits; GPR7-expressing cells, fluorescence antagonist assay; AID 1861; inhibition, % at 4.4 µM; in the data active means inhibition above about 16%, passing the limit was not always enough;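 further: cells stimulated with the agonist NPW; 0% = agonist with vehicle and 100% = vehicle without agonist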
EP2 antag: inhibitors of human EP2 prostaglandin E2 receptor. P43116. C6 glioma cells expressing human EP2, cAMP TR-FRET; cells stimulated with saturating PGE2. inhibition, % at 25 µM. 260,000 compounds, 0.52% hits. AID 1422;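 active means percent inhibition above 40 after rounding to a whole number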;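 further: rat C6 glioma host cells with rolipram phosphodiesterase inhibitor present; the protocol text gives 20 µM as final concentration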
CHO parental Ca: counter-screen for OX1R antagonists: effect in parental CHO cells; inhibition, % at 5.6 µM; 330,000 compounds, 0.63% hits; parental CHO-K1, ATP-induced calcium, Fluo-8 fluorescence;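 active means inhibition above that plate's mean sample inhibition plus 3 SD, cut at about 26% in these data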;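 further: 0% = ATP-challenged DMSO wells and 100% = DMSO wells without ATP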
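Material: Parental CHO cells | Reagent: ATP | Compound dosing: Single nominal dose of 5.6 µM per compound | Detection: Intracellular calcium via Fluo-8 no-wash fluorescent dye | Read-out: % inhibition of ATP-induced calcium mobilization | Benchmarks: Low control ATP plus DMSO, high control DMSO only | Replicates: Singlicate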
OX1R antag-1: human HCRTR1 antagonism. CHO/OX1R cells, Fluo-8 calcium fluorescence, orexin A. 330,000 compounds, 0.43% hits. O43613. inhibition, % at 5 µM;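 active means inhibition above its plate's threshold, mean inhibition of all tested compounds on the plate plus 3 SD, cut at about 37% in these data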;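 further: 0% = orexin A challenge wells and 100% = SB-334867-A antagonist wells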
Target sequence (O43613 whole entry, looked up): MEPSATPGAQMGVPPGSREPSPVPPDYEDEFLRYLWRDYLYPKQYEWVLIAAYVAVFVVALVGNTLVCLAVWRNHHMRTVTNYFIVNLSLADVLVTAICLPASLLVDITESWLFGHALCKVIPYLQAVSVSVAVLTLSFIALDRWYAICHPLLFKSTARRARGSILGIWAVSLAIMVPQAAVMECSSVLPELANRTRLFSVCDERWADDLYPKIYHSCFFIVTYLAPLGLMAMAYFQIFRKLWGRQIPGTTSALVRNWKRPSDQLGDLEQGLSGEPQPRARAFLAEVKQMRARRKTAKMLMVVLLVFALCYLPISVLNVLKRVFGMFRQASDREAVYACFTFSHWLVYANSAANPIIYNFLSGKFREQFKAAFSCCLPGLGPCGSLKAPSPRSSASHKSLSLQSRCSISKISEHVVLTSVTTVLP
EP2 mod: EP2 receptor (human) modulation. induction, % at 25 µM. P43116. 260,000 compounds, 0.83% hits. EP2-expressing cells, cAMP HTRF FRET, PGE2 co-stimulation. AID 940;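 active means compounds whose cAMP rise, as percent of the full-agonist control response, exceeds 60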;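 further: rat C6 glioma line stably carrying human EP2 under a CMV promoter; the protocol text gives 20 µM as final concentration; 100% = response of wells given 1 µM PGE2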
OX1R antag-2: antagonists of human orexin 1 receptor (OX1R) | O43613 | OX1R-expressing cells, FRET antagonist read-out | inhibition, % at 6.6 µM | 330,000 compounds, 1.8% hits | AID 485270; in the data active means inhibition mostly above about 38%, no sharp cut-off; inactive means mostly below about 40%;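 further: 0% = agonist challenge alone and 100% = reference antagonist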
Active calls of the source: *; x = not tested or not shown; ! = not active in a repeat. This is a sample that favours compounds with a hit; in the whole collection about 3.7% have one here.

SMILES	GPR7 antag	EP2 antag	CHO parental Ca	OX1R antag-1	EP2 mod	OX1R antag-2
Cc1cccc(C(=O)O/N=C(\N)Cc2cccc3ccccc23)c1	-2	x	-17	-19	x	8
CCOC(=O)N1CCC(N2CCN(S(=O)(=O)c3ccc([N+](=O)[O-])cc3)CC2)CC1	-1	2	9	-9	-37	54*
CCC[C@@H](OS(N)(=O)=O)[C@@H](Cc1ccccc1)C(=O)OCC	-8	x	-21	-18	x	38
Cc1nonc1OCCNc1ccc([N+](=O)[O-])cc1	2	17	-8	2	13	18
Clc1ccccc1CONc1ncnc2nonc12	-1	9	-8	-9	-6	9
COc1ccccc1NS(=O)(=O)c1ccc(C(=O)N2CCCCCCC2)cc1	x	x	-4	13	x	26*
COc1cc(C)cc2c(-c3c(O)cc(O)c4c3C[C@H](C)N[C@@H]4C)cc(-c3cc(-c4c(O)cc(O)c5c4C[C@H](C)N[C@@H]5C)c4cc(C)cc(OC)c4c3O)c(O)c12	x	41*	x	x	-12	x
CC(C)c1ccc(-n2c(-c3ccccc3)c[n+]3c2CCc2ccccc2-3)cc1	68*	14	x	x	-70	x
Cc1ccc(NC(=O)CN2C(=O)S/C(=C\c3cccn3-c3cccc(C(=O)O)c3)C2=O)c(C)c1	-13	12	-10	-9	9	17
COc1cc(OC)cc(C(=O)NCCN2C(=O)S/C(=C\c3cccs3)C2=O)c1	-14	7	7	-7	-34	35*
CC[n+]1ccc(C)c2cc(S(=O)C(F)(F)F)ccc21 (stereo unspecified)	0	5	-8	-1	16	23
CC1CC2(CCCCC2)Nc2c1ccc1ccccc21 (stereo unspecified)	5	16	-8	-17	63*	8
CC(C)C[C@H](NC(=O)c1nc[nH]c1C(=O)NCCCCCNC(=O)OC(C)(C)C)C(=O)OCc1ccccc1	-28	12	11	-3	-13	18
Clc1ccc2c(c1)N(CCCN1CCCC13CCCCC3)c1ccccc1S2	x	53*	x	x	-5	x
CCN(CC)S(=O)(=O)c1ccc(Cl)c(C(=O)Nc2ccc(Cl)cc2[N+](=O)[O-])c1	-11	7	50*	13	-22	36
COc1nccnc1NS(=O)(=O)c1ccc(NC(=S)NC(=O)c2cccc(F)c2)cc1	2	9	5	9	-24	20
O=C(c1cc2ccc([N+](=O)[O-])cc2oc1=O)N1CCOCC1	-12	6	-7	-1	-14	57*
O=C(Nc1ccc(F)c(Cl)c1)Nc1csc2ccccc12	-6	12	40*	50*	-61	67*
CCN(CC)CCNC(=O)C(=O)NCC1OCCN1S(=O)(=O)c1ccc(Cl)cc1 (stereo unspecified)	-13	x	1	2	x	5
COc1cccc2cc(C(=O)OCC(=O)N3CC(C)OC(C)C3)c(=O)oc12 (stereo unspecified)	x	x	-11	1	x	53*
c1ccc(-c2ccc(C(c3ccccc3)n3ccnc3)cc2)cc1 (stereo unspecified)	36*!	12	-8	-18	20	23
CCn1c2cc(C)oc2c2cnn(Cc3ccccc3C(F)(F)F)c(=O)c21	x	x	x	x	81*	x
CCCc1cc(=O)oc2cc(OCc3ccc(OC)cc3)c(Cl)cc12	-4	7	-5	-18	16	6
Cc1ccc2nc3c(cc(C(=O)NCCN4CCOCC4)c(=N)n3CCCN3CCOCC3)c(=O)n2c1	-11	x	-2	4	x	71*
CN(Cc1ccccc1)C(=O)c1cc2ccccc2o1	1	3	-10	6	-10	10
SMILES	GPR7 antag	EP2 antag	CHO parental Ca	OX1R antag-1	EP2 mod	OX1R antag-2
O=S(=O)(NC1=NCCC1)c1cccc(NC(=S)Nc2ccc(OC(F)F)cc2)c1	x	x	-8	-11	x	9
Cc1nn(C)c(C)c1CNC(=O)Nc1cccc(Cl)c1C	-1	10	-12	-10	15	7
O=C1/C(=C/c2cccc([N+](=O)[O-])c2)Oc2cc(O)ccc21	5	x	1	14	x	29*
Cc1cc2oc(=O)cc(CN(C)Cc3ccccc3)c2cc1C(C)C	-32	x	31*	12	x	0
Cc1scc(C(=O)N/N=C/c2ccc([N+](=O)[O-])o2)c1C	-9	x	-5	-18	x	51*
O=C(NCc1ccccc1)C(c1ccc(F)cc1)N(Cc1ccco1)C(=O)c1ccccn1 (stereo unspecified)	7	12	-18	-13	-2	10
